From ChEMBL document CHEMBL4368871, “Flush with a flash: natural three-component antimicrobial combinations based on S-nitrosothiols, controlled superoxide formation and "domino" reactions leading to peroxynitrite” (Medchemcomm, 2018)
Calls of active or inactive are those of the source. No cut-off for these calls is given here.

Experiments:
[1] = Induction of peroxynitrite anion generation assessed as peroxynitrite anion level in presence of riboflavin by DHR-123 indicator based spectrofluorometric method; assay type: functional
Summary of the method: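 Peroxynitrite was generated by the S-nitrosothiol with riboflavin (250, 500, 1000 μM) illuminated by a standard lamp (0.6 Lumen, 310 K), followed over 2–24 h. It was detected by oxidation of dihydrorhodamine 123 to fluorescent rhodamine 123, with excitation at 485 nm and emission at 530 nm.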

[2] = Induction of peroxynitrite anion generation assessed as peroxynitrite anion level in presence of xanthine/xanthine oxidase by DHR-123 indicator based spectrofluorometric method; assay type: functional
Summary of the method: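 Peroxynitrite was generated by the S-nitrosothiol with xanthine (400 μM) and xanthine oxidase (50 mU mL–1), the reaction being started by adding substrate or enzyme. It was quantified spectrofluorometrically by dihydrorhodamine 123 oxidation to rhodamine 123, with excitation at 485 nm and emission at 530 nm.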

Escherichia coli [3] = assay: Antimicrobial activity against Escherichia coli assessed as reduction in microbial growth measured up to 24 hrs in presence of riboflavin under day light exposure; assay type: functional, organism-based
Summary of the method: (§1)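 E. coli was exposed to riboflavin (250, 500, 1000 μM) plus the S-nitrosothiol at 250, 500 or 1000 μM. Incubation was 24 h at 37 °C under a daylight LED (0.6 Lumen). Growth was read as OD at 570 nm at 0 h and 24 h. Controls were medium plus organism, antibiotic/antifungal mix, and riboflavin or RSNO alone. Triplicates on three occasions (n = 9), one-way ANOVA.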

Bacillus cereus = assay: Antimicrobial activity against Bacillus cereus assessed as microbial growth at 250 to 1000 uM measured up to 24 hrs in presence of xanthine/xanthine oxidase; assay type: functional
Summary of the method: (§2)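 Xanthine (400 μM) and xanthine oxidase (50 mU mL–1) were combined with the S-nitrosothiol at 250, 500 and 1000 μM. Growth was read as optical density at 570 nm at 0 h and after 24 h at 37 °C. Controls were medium plus organism (negative) and penicillin/streptomycin/amphotericin B (positive). Runs were in triplicate on three occasions (n = 9), analysed by one-way ANOVA.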

Saccharomyces cerevisiae = assay: Antimicrobial activity against Saccharomyces cerevisiae assessed as microbial growth at 250 to 1000 uM measured up to 24 hrs in presence of xanthine/xanthine oxidase; assay type: functional; summary of the method: as §2
Candida tropicalis = assay: Antimicrobial activity against Candida tropicalis assessed as reduction in microbial growth at 250 to 1000 uM measured up to 24 hrs in presence of xanthine/xanthine oxidase; assay type: functional, organism-based; summary of the method: as §2
Steinernema feltiae [4] = assay: Nematocidal activity against Steinernema feltiae assessed as nematode viability at 250 to 1000 uM measured up to 24 hrs in presence of xanthine/xanthine oxidase; assay type: functional
Steinernema feltiae [5] = assay: Nematocidal activity against Steinernema feltiae assessed as nematode viability at 250 to 1000 uM measured up to 24 hrs in presence of xanthine oxidase; assay type: functional
Escherichia coli [6] = assay: Dark toxicity against Escherichia coli at 250 to 1000 uM in presence of riboflavin measured up to 24 hrs; assay type: organism-based; conditions: in vivo
Summary of the method: (§3)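 E. coli was treated with the riboflavin (250, 500, 1000 μM) plus RSNO (250–1000 μM) system and incubated 24 h at 37 °C in the dark. Growth was read as OD at 570 nm at 0 and 24 h. Medium-only and antibiotic-mix controls were included, plus riboflavin and RSNO dilution controls. Triplicates on three occasions (n = 9).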

Escherichia coli [7] = assay: Dark toxicity against Escherichia coli at 250 to 1000 uM measured under dark condition up to 24 hrs; assay type: organism-based; conditions: in vivo; summary of the method: as §3
Steinernema feltiae [8] = assay: Nematocidal activity against Steinernema feltiae at 250 to 1000 uM in presence of riboflavin measured under dark condition up to 24 hrs; assay type: functional, organism-based
Summary of the method: (§4)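 S. feltiae nematodes were exposed to riboflavin (500 or 1000 μM) with the S-nitrosothiol, incubated 24 h at 37 °C without light. Controls were medium plus nematodes (negative), penicillin/streptomycin/amphotericin B (positive), and 1000 μM riboflavin or RSNO alone. Triplicates on three occasions (n = 9).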

Steinernema feltiae [9] = assay: Nematocidal activity against Steinernema feltiae at 250 to 1000 uM measured under dark condition up to 24 hrs; assay type: functional, organism-based; summary of the method: as §4
Escherichia coli [10] = assay: Antimicrobial activity against Escherichia coli assessed as microbial growth at 250 to 1000 uM measured up to 24 hrs in presence of riboflavin under day light exposure relative to control; assay type: functional; summary of the method: as §1

Structure (SMILES): CC(=O)N[C@@H](C(=O)O)C(C)(C)SN=O
- Activity [1]: 20.4 µM
- Activity [2]: 15.4 µM
- Activity (Escherichia coli [3]): Dose-dependent effect
- Activity (Bacillus cereus): Active
- Activity (Saccharomyces cerevisiae): Active
- Activity (Candida tropicalis): inactive
- Activity (Steinernema feltiae [4]): <10%
- Activity (Steinernema feltiae [5]): 50%

Structure (SMILES): N[C@@H](CCC(=O)N[C@@H](CSN=O)C(=O)NCC(=O)O)C(=O)O [S-NITROSOGLUTATHIONE]
- Activity [1]: 18.9 µM
- Activity [2]: 17.1 µM
- Activity (Escherichia coli [6]): Non-Toxic
- Activity (Escherichia coli [7]): Non-Toxic
- Activity (Steinernema feltiae [8]): inactive
- Activity (Steinernema feltiae [9]): inactive
- Activity (Escherichia coli [10]): 20%
- Activity (Escherichia coli [3]): Dose-dependent effect
- Activity (Bacillus cereus): 6%
- Activity (Saccharomyces cerevisiae): 9%
- Activity (Candida tropicalis): inactive
- Activity (Steinernema feltiae [4]): <10%
- Activity (Steinernema feltiae [5]): 50%
